The results in this text go back to PubChem BioAssay AID2560 (University of Pittsburgh Molecular Library Screening Center, 2010).

The other results are listed elsewhere or left out. Unmarked numbers belong to inactive results.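 How the source made its calls: active means inhibition of at least 50% in both of the two screening runs; inconclusive means at least 50% in one run, below 50% in the other; inactive means inhibition below 50% in both runs.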

This experiment has as its system hexokinase 1 (Trypanosoma brucei). The experiment can be described thus: TbHK1 inhibitor retest, confirmation, biochemical, DPI cherry-picked primary actives (AID 2560).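 Further: 0% and 100% set by the maximum and minimum signal control wells on each plate.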 The settings on record: recombinant TbHK1, G6PDH-coupled NADH A340 absorbance; at 10 µM; hits give high values. Put shortly:
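System: Trypanosoma brucei hexokinase 1 enzyme with G6PDH coupling enzyme; Medium: Mg2+, NAD+ and G6PDH coupling mix; Reagent: substrates glucose 0.5 mM and ATP 0.35 mM; Doses: single compound dose of 10 µM final; Incubation: enzyme reaction 2 h at room temperature; Signal: A340 NADH absorbance, EDTA-quenched; Repeats: duplicate measurements per compound.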

As usually defined, the inhibition is the change of the read-out against control, counted positive when it falls. With `CC1(C)CC(=O)C=C(NCCCNC2CCCCC2)C1`, the inhibition is 2.17%. Then `COc1cccc(/C=N/Nc2ncc(C(F)(F)F)cc2Cl)c1O`, with -10.9%; and `COC(=O)C1CCN(CC(N)=O)CC1`, with 5.76%. Next, `O=C(CN1C(=O)C2C3C=CC(C3)C2C1=O)NCCc1ccccc1Cl` (centres undefined): -0.0219%.
